Experimental findings from ChEMBL document CHEMBL1124429, “Heterocyclic analogues of benzamide antiarrhythmic agents” (J Med Chem, 1989) are described below.

For orientation: EC20 means the point of the concentration-response curve where the effect stands at 20%.

The species entered for series [1] is Canis familiaris. Briefly: Percent change from control in the rate of rise of phase 0 of the action potential at 10 uM concentration on Canine Purkinje fibers.; value ranges from -18 - -4. It counts as […], organism-based, Canis lupus familiaris, Purkinje fiber. The following applies: dog, in vitro.
Series [2] is filed under the species Canis familiaris. Briefly: The maximum percent change in action potential (Vmax ) at concentration observed (100 uM was tested on Canine Purkinje fibers. More on the design: species or system Canis lupus familiaris, Purkinje fiber. The conditions noted are these: dog. An outline of the steps:
(§1)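 Canine Purkinje fibers were held in oxygenated (95% O2–5% CO2) physiological saline, pH 7.35–7.40, at 36 ± 0.5 °C and paced at 1.0 Hz with 2-ms pulses at twice diastolic threshold. Intracellular microelectrodes (3 M KCl) recorded Vmax and APD95 simultaneously. After up to 1 h of stabilization, compounds were tested from 10^-8 to 10^-3 M with 30 min per concentration. One compound per fiber, with vehicle controls. For N ≥ 3, values are the mean with the range.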

The species entered for series [3] is Canis familiaris. Briefly: Maximum Percent change from control in the rate of rise of phase 0 of the action potential at 30 uM concentration on Canine Purkinje fibers. Further details: species or system Canis lupus familiaris, Purkinje fiber. The conditions noted are these: dog, in vitro. An outline of the steps: (§2)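 Isolated canine Purkinje fibers were superfused with physiological saline gassed with 95% O2/5% CO2 (pH 7.35–7.40) at 36 ± 0.5 °C. Paced at 1.0 Hz with 2-ms pulses at twice diastolic threshold. After up to 1 h stabilization, compounds were tested over 10^-8 to 10^-3 M, 30 min per concentration, one compound per fiber, with vehicle controls. Intracellular microelectrodes (3 M KCl) recorded Vmax and APD95; maximum percent change from control is reported with its concentration.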

Series [4] is filed under the species Canis familiaris. Briefly: Maximum percent change in conduction time (CT) at 100 uM concentration tested on Canine ventricular muscle fibre; value ranges from 6-27. It counts as functional, Canis lupus familiaris, Muscle tissue. An outline of the steps: (§3)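 Canine right ventricular papillary muscle strips were superfused at 36 ± 0.5 °C with saline gassed with 95% O2/5% CO2. Diastolic threshold was found with 2-ms stimuli at 4000 ms cycle length, then pacing at 4× threshold for 60 min equilibration. FRP was measured at 1000 ms cycle length by S1-S2 premature stimulus after every tenth S1. Conduction time came from a bipolar electrogram. Various compound concentrations were tested, one compound per strip, with vehicle controls. Percent change from control was taken at 10 µM, or the maximum change with its concentration; for N ≥ 3, mean with range.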

For series [5], the species on record is Canis familiaris. Briefly: Percent change from control in conduction time (CT) at 10 uM concentration tested on Canine ventricular muscle fibre.; M is minimal(<10% change in CT). Format: functional. The conditions noted are these: Canis lupus familiaris, Muscle tissue. An outline of the steps: as §3
For series [6], the species on record is Canis familiaris. Briefly: Maximum percent change in repolarization at 100 uM concentration on Canine Purkinje fibers. Format: functional, Canis lupus familiaris, Purkinje fiber. An outline of the steps: as §2
The species named for series [7] is Canis familiaris. Briefly: Maximum percent change in repolarization at 1 uM concentration on Canine Purkinje fibers. It counts as functional, Canis lupus familiaris, Purkinje fiber. An outline of the steps: as §2
The species named for series [8] is Canis familiaris. Briefly: Maximum percent change in repolarization at 30 uM concentration on Canine Purkinje fibers. Format: functional, Canis lupus familiaris, Purkinje fiber. The method in brief:
as §2

Series [9] is filed under the species Canis familiaris. Briefly: Percent change in repolarization at 10 Purkinje fibers.; value ranges from -6 -2. It counts as functional, Canis lupus familiaris, Purkinje fiber. The method in brief:
as §1

The species entered for series [10] is Canis familiaris. Briefly: Percent change from control in the functional refractory period (FRP) at 10 uM conc. on Canine ventricular muscle fibre.; value ranges from -1 - 16. Further details: species or system Canis lupus familiaris, Muscle tissue. The method in brief: as §3
The species entered for series [11] is Canis familiaris. Briefly: Maximum percent change in functional refractory period (FRP) at 100 uM on Canine ventricular muscle fibre.; value ranges from -3 - 26. Further details: species or system Canis lupus familiaris, Muscle tissue. The method in brief:
as §3

Series [12] is filed under the species Canis familiaris. Briefly: Maximum Percent change from control in the rate of rise of phase 0 of the action potential at 1 uM concentration on Canine Purkinje fibers. Further details: species or system Canis lupus familiaris, Purkinje fiber. The method in brief:
as §2

The species entered for series [13] is Canis familiaris. Briefly: Percent change from control in the rate of rise of phase 0 of the action potential at 10 uM concentration on Canine Purkinje fibers. More on the design: species or system Canis lupus familiaris, Purkinje fiber. The following applies: dog, in vitro.
The species named for series [14] is Canis familiaris. Briefly: Maximum Percent change from control in the rate of rise of phase 0 of the action potential at 100 uM concentration on Canine Purkinje fibers. It counts as […], Canis lupus familiaris, Purkinje fiber. The following applies: dog, in vitro. An outline of the steps: as §2
The species named for series [15] is Canis familiaris. Briefly: Maximum Percent change from control in the rate of rise of phase 0 of the action potential at 10 uM concentration on Canine Purkinje fibers. Format: functional, Canis lupus familiaris, Purkinje fiber. The conditions noted are these: dog, in vitro. The method in brief:
as §2

The species named for series [16] is Canis familiaris. Briefly: Maximum percent change in conduction time (CT) at 100 uM concentration tested on Canine ventricular muscle fibre. Format: functional, Canis lupus familiaris, Muscle tissue. The method in brief: as §3
The species named for series [17] is Canis familiaris. Briefly: Maximum percent change in repolarization at 10 uM concentration on Canine Purkinje fibers. It counts as functional, Canis lupus familiaris, Purkinje fiber. An outline of the steps: as §2
The species named for series [18] is Canis familiaris. Briefly: Percent change in repolarization at 10 Purkinje fibers.; value ranges from 9-18. Format: functional, Canis lupus familiaris, Purkinje fiber. An outline of the steps:
as §1

The species named for series [19] is Canis familiaris. Briefly: Percent change from control in the functional refractory period (FRP) at 10 uM conc. on Canine ventricular muscle fibre. More on the design: species or system Canis lupus familiaris, Muscle tissue. The method in brief: as §3
Series [20] is filed under the species Canis familiaris. Briefly: Maximum percent change in functional refractory period (FRP) at 100 uM on Canine ventricular muscle fibre. Further details: species or system Canis lupus familiaris, Muscle tissue. An outline of the steps: as §3
The species named for series [21] is Cavia porcellus. Briefly: Concentration of compound which gives a 20% decrease in contractile force was tested from individual experiments on papillary muscle of guinea pig, activity was expressed as EC-20. Format: functional. The conditions noted are these: Muscle tissue. An outline of the steps: (§4)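 Contractile force measured in an isolated cardiac muscle preparation. Value is the concentration giving a 20% decrease in force of contraction. NR marks that this decrease was not reached. Values come from individual experiments; for N ≥ 3, the mean is given with the range.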

The species entered for series [22] is Canis familiaris. Briefly: Percent change from control in the rate of rise of phase 0 of the action potential at 10 uM concentration on Canine Purkinje fibers.; value ranges from -13 - -2. The conditions noted are these: dog, in vitro. Format: organism-based, Canis lupus familiaris, Purkinje fiber.
The species named for series [23] is Canis familiaris. Briefly: Maximum percent change in conduction time (CT) at 10 uM concentration tested on Canine ventricular muscle fibre. Format: functional, Canis lupus familiaris, Muscle tissue. The method in brief:
as §3

Series [24] is filed under the species Canis familiaris. Briefly: Maximum percent change in conduction time (CT) at 1 uM concentration tested on Canine ventricular muscle fibre. Format: functional, Canis lupus familiaris, Muscle tissue. The method in brief: as §3
For series [25], the species on record is Canis familiaris. Briefly: Percent change in conduction time (CT) at 10 uM concentration tested on Canine ventricular muscle fibre; value ranges from -14-6. It counts as functional, Canis lupus familiaris, Muscle tissue.
The species named for series [26] is Canis familiaris. Briefly: Percent change in repolarization at 10 Purkinje fibers.; value ranges from -5 - 5. It counts as functional, Canis lupus familiaris, Purkinje fiber. The method in brief:
as §1

The species entered for series [27] is Canis familiaris. Briefly: Percent change from control in the functional refractory period (FRP) at 10 uM conc. on Canine ventricular muscle fibre.; value ranges from -5-3. Further details: species or system Canis lupus familiaris, Muscle tissue. The method in brief:
as §3

For series [28], the species on record is Canis familiaris. Briefly: Maximum percent change in functional refractory period (FRP) at 100 uM on Canine ventricular muscle fibre.; value ranges from 5-18. More on the design: species or system Canis lupus familiaris, Muscle tissue. The method in brief:
as §3

The species named for series [29] is Cavia porcellus. Briefly: Concentration of compound ( ) which gives a 20% decrease in contractile force was tested on papillary muscle of guinea pig, activity was expressed as EC-20. It counts as functional. The following applies: Muscle tissue. The method in brief: as §4
For series [30], the species on record is Canis familiaris. Briefly: Percent change from control in the rate of rise of phase 0 of the action potential at 10 uM concentration on Canine Purkinje fibers; value ranges from 8.0-4.0. Further details: species or system Canis lupus familiaris, Purkinje fiber. The conditions noted are these: dog.
The species named for series [31] is Canis familiaris. Briefly: The maximum change from control in the rate of rise of phase 0 of the action potential at 10 uM concentration on Canine Purkinje fibers. The following applies: dog. More on the design: species or system Canis lupus familiaris, Purkinje fiber. The method in brief:
as §1

The species named for series [32] is Canis familiaris. Briefly: The maximum percent change from control in the rate of rise of phase 0 of the action potential at 100 uM concentration on Canine Purkinje fibers. More on the design: species or system Canis lupus familiaris, Purkinje fiber. The conditions noted are these: dog, in vitro. An outline of the steps: as §1
For series [33], the species on record is Canis familiaris. Briefly: Percent change from control in conduction time (CT) at 10 uM concentration tested on Canine ventricular muscle fibre; value ranges from -12.0-2.0. It counts as functional, Canis lupus familiaris, Muscle tissue. An outline of the steps: as §3
Series [34] is filed under the species Canis familiaris. Briefly: Percent change in repolarization at 10 Purkinje fibers. It counts as functional, Canis lupus familiaris, Purkinje fiber. An outline of the steps: as §1
The species entered for series [35] is Canis familiaris. Briefly: Maximum percent change in functional refractory period (FRP) at 100 uM on Canine ventricular muscle fibre; value ranges from 7-26. Further details: species or system Canis lupus familiaris, Muscle tissue. The method in brief: as §3
Series [36] is filed under the species Canis familiaris. Briefly: Percent change from control in the functional refractory period (FRP) at 10 uM concentration on Canine ventricular muscle fibre; value ranges from 2-17. More on the design: species or system Canis lupus familiaris, Muscle tissue. The method in brief:
as §3

Values joined by “and” are separate entries in the source; they are usually repeats but may differ in a detail not shown here. Identical values can stand only once.

Turning to `CCN(CC)CCNC(=O)c1cccc2[nH]ccc12`, the Vmax in the series filed under Canis familiaris [1] was -10.5%; in the series listed under Canis familiaris [2], -19%; in the series listed under Canis familiaris [3], -22% and -26%; in the series listed under Canis familiaris [12], -14%. The CT is listed as 14.7% in the series filed under Canis familiaris [4] and “Minimal” in the series listed under Canis familiaris [5]. The APD95 in the series filed under Canis familiaris [6] is reported as -25%; in the series listed under Canis familiaris [7], -6%; in the series filed under Canis familiaris [8], -20%; in the series listed under Canis familiaris [9], -3%. Further, the FRP was determined as 6.3% in the series listed under Canis familiaris [10] and 10.7% in the series filed under Canis familiaris [11].
Take `CCN(CC)CCNC(=O)c1cc2ccccc2[nH]1`: the Vmax in the series listed under Canis familiaris [13] is -2.3%; in the series listed under Canis familiaris [14], -35%; in the series listed under Canis familiaris [15] it was 5%; in the series listed under Canis familiaris [3] it was -6%. Further, the CT in the series filed under Canis familiaris [16] is reported as 15%; in the series filed under Canis familiaris [5] it was “Minimal”. Besides, the APD95 in the series listed under Canis familiaris [6] is -24%; in the series filed under Canis familiaris [17] it was 16% and 18%; in the series listed under Canis familiaris [18], 14.3%. Also, the FRP in the series filed under Canis familiaris [19] is listed as 15%; in the series listed under Canis familiaris [20], 24%. This compound also returned an EC20 in the series filed under Cavia porcellus [21] of 16 µM.
Turning to `CCN(CC)CCNC(=O)c1cc2cccc(O)c2[nH]1`, the Vmax was -7% in the series filed under Canis familiaris [22], -35% in the series listed under Canis familiaris [14] and -19% in the series filed under Canis familiaris [3]. For the same compound, the CT is listed as 16% in the series listed under Canis familiaris [16], -14% in the series listed under Canis familiaris [23], -3% in the series filed under Canis familiaris [24] and -3.3% in the series filed under Canis familiaris [25]. Besides, the APD95 was -28% in the series listed under Canis familiaris [6], 5% in the series filed under Canis familiaris [17], -9% in the series filed under Canis familiaris [8] and 0.7% in the series listed under Canis familiaris [26]. The FRP was -1% in the series filed under Canis familiaris [27] and 10% in the series listed under Canis familiaris [28]. In addition, the EC20 in the series listed under Cavia porcellus [29] came out at 30 µM.
For the compound `CCN(CC)CCNC(=O)c1ccc(N)cc1` [PROCAINAMIDE], the Vmax in the series filed under Canis familiaris [30] is on record as -1.5%; in the series filed under Canis familiaris [31], 4%; in the series listed under Canis familiaris [32] it was -10%. Moreover, the CT in the series listed under Canis familiaris [16] is 4%; in the series listed under Canis familiaris [24], 5%; in the series filed under Canis familiaris [33], -3%. Also, the figures for the APD95 in the series filed under Canis familiaris [6], in the series filed under Canis familiaris [17] and in the series listed under Canis familiaris [34] were 3%, 1% and -1%, respectively. Moreover, the FRP stood at 14.3% in the series listed under Canis familiaris [35] and 8.7% in the series listed under Canis familiaris [36].
